ChEMBL document CHEMBL1795305, “Sorafenib derivatives induce apoptosis through inhibition of STAT3 independent of Raf” (Eur J Med Chem, 2011)
Active and inactive are the calls of the source. The calls are words filed in the database; no cut-off is given here.

Legend:
[1] = Cytotoxicity against human PLC/PRF/5 cells assessed as growth inhibition; format: functional, cell-based
[2] = target: RAF proto-oncogene serine/threonine-protein kinase (Homo sapiens) (UniProt P04049); conditions: 5 uM
[3] = target: Signal transducer and activator of transcription 3 (Homo sapiens) (UniProt P40763); test: Inhibition of STAT3-mediated cyclin D1 protein expression in human PLC/PRF/5 cells at 5 to 10 uM after 24 hrs by Western blot analysis; format: cell-based
Signal transducer and activator of transcription 3 (Homo sapiens), sequence (P40763 whole entry): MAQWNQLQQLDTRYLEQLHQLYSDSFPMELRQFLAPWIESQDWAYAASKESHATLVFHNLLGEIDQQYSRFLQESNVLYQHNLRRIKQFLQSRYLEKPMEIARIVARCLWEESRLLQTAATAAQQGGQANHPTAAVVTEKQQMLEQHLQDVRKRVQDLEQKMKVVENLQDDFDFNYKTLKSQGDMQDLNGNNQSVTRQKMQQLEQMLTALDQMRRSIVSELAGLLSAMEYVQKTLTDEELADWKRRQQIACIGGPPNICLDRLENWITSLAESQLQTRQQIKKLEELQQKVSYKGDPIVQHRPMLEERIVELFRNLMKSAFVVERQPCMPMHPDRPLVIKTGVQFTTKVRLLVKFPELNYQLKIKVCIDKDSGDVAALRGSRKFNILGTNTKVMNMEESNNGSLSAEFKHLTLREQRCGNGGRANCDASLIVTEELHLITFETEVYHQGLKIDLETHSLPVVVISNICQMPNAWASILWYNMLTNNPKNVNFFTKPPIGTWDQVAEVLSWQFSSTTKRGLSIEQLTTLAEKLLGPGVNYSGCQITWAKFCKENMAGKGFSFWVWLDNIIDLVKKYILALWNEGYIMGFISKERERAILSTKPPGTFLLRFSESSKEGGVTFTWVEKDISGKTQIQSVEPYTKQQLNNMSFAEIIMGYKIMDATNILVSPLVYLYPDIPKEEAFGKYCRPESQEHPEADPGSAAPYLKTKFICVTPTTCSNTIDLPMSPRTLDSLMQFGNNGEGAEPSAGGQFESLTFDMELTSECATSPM
How it was run: (§1)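 PLC5 cells in FBS-containing medium treated 24 h at 5 and 10 µM; whole-cell lysates immunoblotted for phospho-STAT3, total STAT3, cyclin D1 and survivin.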

PLC-PRF-5 [4] = test: Induction of apoptosis in human PLC/PRF/5 cells assessed as DNA fragmentation at 5 to 10 uM by ELISA; format: functional, cell-based
How it was run: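 PLC5 cells treated 24 h at 5 and 10 µM in culture; cell death quantified as DNA fragmentation by ELISA kit following manufacturer's standard protocol.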

[5] = target: Signal transducer and activator of transcription 3 (Homo sapiens) (UniProt P40763); test: Inhibition of IL6-induced STAT3 phosphorylation in human PLC/PRF/5 cells at 10 uM after 24 hrs by ELISA; format: cell-based
How it was run: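 PLC5 cells pre-treated with IL-6 1 ng/mL, then exposed to compound at 10 µM for 24 h; lysates incubated on antibody-coated plate capturing phospho- and non-phospho-STAT3; phospho-STAT3 detected by absorbance at 450 nm; mean ± SD, N = 3.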

PLC-PRF-5 [6] = test: Induction of apoptosis in human PLC/PRF/5 at 5 to 10 uM by flow cytometry; format: functional
How it was run: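 PLC5 cells treated 24 h at 5 and 10 µM; trypsinized, washed in PBS, stained with propidium iodide 30 min at 37 °C in the dark; apoptotic fraction read as sub-G1 population by flow cytometry; triplicate experiments.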

[7] = target: RAF proto-oncogene serine/threonine-protein kinase (Homo sapiens) (UniProt P04049); test: Inhibition of raf kinase in human PLC/PRF/5 cell lysate at 10 uM after 24 hrs
[8] = target: Signal transducer and activator of transcription 3 (Homo sapiens) (UniProt P40763); test: Inhibition of STAT3-mediated survivin expression in human PLC/PRF/5 cells at 5 to 10 uM after 24 hrs by Western blot analysis; format: cell-based; how it was run: as §1

Cc1cc(Oc2ccnc3c([N+](=O)[O-])cccc23)ccc1NC(=O)c1cc(C(F)(F)F)cc(C(F)(F)F)c1
IC50 ([1]; Homo sapiens, PLC-PRF-5): > 40 µM

CNC(=O)c1cc(Oc2ccc(NC(=O)Nc3ccc(Cl)c(C(F)(F)F)c3)cc2)ccn1 [SORAFENIB]
IC50 ([1]; Homo sapiens, PLC-PRF-5): 8.3 µM
inhibition [2]: 50%

Nc1cccc2c(Oc3cccc(NC(=O)c4cc(C(F)(F)F)cc(C(F)(F)F)c4)c3)ccnc12
IC50 ([1]; Homo sapiens, PLC-PRF-5): 19 µM

SC-1 [listing 1 of 2 here]
inhibition [3]: Active
Activity (PLC-PRF-5 [4]): Active
inhibition [5]: Active
Activity (PLC-PRF-5 [6]): Active
inhibition [7]: inactive
inhibition [8]: Active

CNC(=O)c1cc(Oc2ccc(NS(=O)(=O)c3ccc([N+](=O)[O-])cc3)cc2)ccn1
IC50 ([1]; Homo sapiens, PLC-PRF-5): > 40 µM

CNC(=O)c1cc(Oc2ccc(NS(=O)(=O)c3ccccc3)cc2)ccn1
IC50 ([1]; Homo sapiens, PLC-PRF-5): > 40 µM

CC(=O)Nc1cccc2c(Oc3cccc(NC(=O)c4cc(C(F)(F)F)cc(C(F)(F)F)c4)c3)ccnc12
IC50 ([1]; Homo sapiens, PLC-PRF-5): 10.8 µM

O=[N+]([O-])c1cccc2c(Oc3ccc(NS(=O)(=O)c4ccc(C(F)(F)F)cc4Br)cc3)ccnc12
IC50 ([1]; Homo sapiens, PLC-PRF-5): > 40 µM

O=[N+]([O-])c1cc(C(F)(F)F)ccc1S(=O)(=O)Nc1ccc(Oc2ccnc3ccccc23)cc1
inhibition [3]: inactive
IC50 ([1]; Homo sapiens, PLC-PRF-5): > 40 µM
inhibition [8]: inactive

CNC(=O)c1cc(Oc2ccc(NC(=O)c3cc(C(F)(F)F)ccc3F)cc2)ccn1
IC50 ([1]; Homo sapiens, PLC-PRF-5): > 40 µM

O=C(Nc1cccc(Oc2ccnc3c([N+](=O)[O-])cccc23)c1)c1cc(C(F)(F)F)cc(C(F)(F)F)c1
IC50 ([1]; Homo sapiens, PLC-PRF-5): > 40 µM

CNC(=O)c1cc(Oc2ccc(NC(=O)c3cc(C(F)(F)F)cc(C(F)(F)F)c3)cc2)ccn1
IC50 ([1]; Homo sapiens, PLC-PRF-5): > 40 µM

O=C(Nc1ccc(Oc2ccnc3ccccc23)cc1)c1cc(C(F)(F)F)cc(C(F)(F)F)c1
IC50 ([1]; Homo sapiens, PLC-PRF-5): 16 µM

O=[N+]([O-])c1cc(C(F)(F)F)ccc1S(=O)(=O)Nc1ccc(Oc2ccnc3c([N+](=O)[O-])cccc23)cc1
IC50 ([1]; Homo sapiens, PLC-PRF-5): > 40 µM

O=C(Nc1ccc(Oc2ccnc3c([N+](=O)[O-])cccc23)cc1)c1cc(C(F)(F)F)cc(C(F)(F)F)c1
IC50 ([1]; Homo sapiens, PLC-PRF-5): > 40 µM

CNC(=O)c1cc(Oc2ccc(NS(=O)(=O)c3ccccc3[N+](=O)[O-])cc2)ccn1
IC50 ([1]; Homo sapiens, PLC-PRF-5): > 40 µM

CNC(=O)c1cc(Oc2ccc(NS(=O)(=O)c3ccc(C(F)(F)F)cc3Br)cc2)ccn1
IC50 ([1]; Homo sapiens, PLC-PRF-5): > 40 µM

CNC(=O)c1cc(Oc2ccc(NS(=O)(=O)c3ccc4ccccc4c3)cc2)ccn1
IC50 ([1]; Homo sapiens, PLC-PRF-5): > 40 µM

CNC(=O)c1cc(Oc2ccc(NC(=O)c3ccc(C(F)(F)F)cc3)cc2)ccn1
IC50 ([1]; Homo sapiens, PLC-PRF-5): > 40 µM

SC-1 [listing 2 of 2 here]
IC50 ([1]; plc-prf-5): 7.5 µM

O=C(Nc1ccc(Oc2ccnc3c([N+](=O)[O-])cccc23)cc1)c1cc(C(F)(F)F)ccc1F
IC50 ([1]; Homo sapiens, PLC-PRF-5): > 40 µM

O=C(Nc1ccc(Oc2ccnc3ccccc23)cc1)c1cc(C(F)(F)F)ccc1F
IC50 ([1]; Homo sapiens, PLC-PRF-5): 21.1 µM

CNC(=O)c1cc(Oc2ccc(NS(=O)(=O)c3ccc(F)cc3)cc2)ccn1
IC50 ([1]; Homo sapiens, PLC-PRF-5): > 40 µM

CC(=O)Nc1cccc2c(Oc3ccc(NC(=O)c4cc(C(F)(F)F)cc(C(F)(F)F)c4)c(C)c3)ccnc12
IC50 ([1]; Homo sapiens, PLC-PRF-5): > 40 µM

Cc1cc(Oc2ccnc3c(N)cccc23)ccc1NC(=O)c1cc(C(F)(F)F)cc(C(F)(F)F)c1
IC50 ([1]; Homo sapiens, PLC-PRF-5): 25.4 µM

O=S(=O)(Nc1ccc(Oc2ccnc3ccccc23)cc1)c1ccc(C(F)(F)F)cc1Br
IC50 ([1]; Homo sapiens, PLC-PRF-5): > 40 µM

CNC(=O)c1cc(Oc2ccc(NS(=O)(=O)c3ccc(C(C)(C)C)cc3)cc2)ccn1
IC50 ([1]; Homo sapiens, PLC-PRF-5): > 40 µM
